Reference: ChEMBL document CHEMBL3779833, “Hydroxyurea derivatives of irofulven with improved antitumor efficacy” (Bioorg Med Chem Lett, 2016)
Calls of active or inactive are those of the source. The calls are words filed in the database; no cut-off is given here.

Legend:
[1] = Cytotoxicity against human CHRF-288-11 cells after 48 hrs by trypan blue exclusion assay; assay type: cell-based
Method in brief: (§1)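 Cells exposed to drug for 48 h; growth measured by trypan blue exclusion. IC50 is the concentration giving 50% growth inhibition; values reported in nM.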

[2] = Cytotoxicity against human MV522 cells after 48 hrs by trypan blue exclusion assay; assay type: functional, cell-based; details: MV522, 48 h; method in brief: as §1
A549 = test: Cytotoxicity against human A549 cells after 48 hrs by sulforhodamine B assay; assay type: functional, cell-based; details: A549, 48 h, read-out: pIC50 (converted)
EKVX = test: Cytotoxicity against human EKVX cells after 48 hrs by sulforhodamine B assay; assay type: functional, cell-based
[3] = Cytotoxicity against human HOP62 cells after 48 hrs by sulforhodamine B assay; assay type: functional, cell-based; details: HOP-62, 48 h
[4] = Cytotoxicity against human HOP92 cells after 48 hrs by sulforhodamine B assay; assay type: functional, cell-based; details: HOP-92, 48 h
NCI-H226 = test: Cytotoxicity against human NCI-H226 cells after 48 hrs by sulforhodamine B assay; assay type: functional, cell-based; details: NCI-H226, 48 h
NCI-H23 = test: Cytotoxicity against human NCI-H23 cells after 48 hrs by sulforhodamine B assay; assay type: functional, cell-based; details: NCI-H23, 48 h
NCI-H322M = test: Cytotoxicity against human NCI-H322M cells after 48 hrs by sulforhodamine B assay; assay type: functional, cell-based
NCI-H460 = test: Cytotoxicity against human NCI-H460 cells after 48 hrs by sulforhodamine B assay; assay type: functional, cell-based; details: NCI-H460, 48 h, read-out: pIC50 (converted)
NCI-H522 = test: Cytotoxicity against human NCI-H522 cells after 48 hrs by sulforhodamine B assay; assay type: functional, cell-based; details: NCI-H522, 48 h
[5] = Cytotoxicity against human COLO205 cells after 48 hrs by sulforhodamine B assay; assay type: functional, cell-based; details: COLO 205, 48 h
[6] = Cytotoxicity against human HCC2998 cells after 48 hrs by sulforhodamine B assay; assay type: functional, cell-based; details: HCC 2998, 48 h
[7] = Cytotoxicity against human HCT116 cells after 48 hrs by sulforhodamine B assay; assay type: functional, cell-based; details: HCT-116, 48 h
[8] = Cytotoxicity against human HCT15 cells after 48 hrs by sulforhodamine B assay; assay type: functional, cell-based; details: HCT-15, 48 h
HT-29 = test: Cytotoxicity against human HT-29 cells after 48 hrs by sulforhodamine B assay; assay type: functional, cell-based; details: HT-29, 48 h
KM12 = test: Cytotoxicity against human KM12 cells after 48 hrs by sulforhodamine B assay; assay type: functional, cell-based; details: KM12, 48 h
[9] = Cytotoxicity against human SW620 cells after 48 hrs by sulforhodamine B assay; assay type: functional, cell-based; details: SW-620, 48 h
[10] = Cytotoxicity against human SF268 cells after 48 hrs by sulforhodamine B assay; assay type: functional, cell-based; details: SF-268, 48 h
[11] = Cytotoxicity against human SF295 cells after 48 hrs by sulforhodamine B assay; assay type: functional, cell-based; details: SF-295, 48 h
[12] = Cytotoxicity against human SF539 cells after 48 hrs by sulforhodamine B assay; assay type: functional, cell-based; details: SF-539, 48 h
[13] = Cytotoxicity against human SNB19 cells after 48 hrs by sulforhodamine B assay; assay type: functional, cell-based; details: SNB-19, 48 h
[14] = Cytotoxicity against human SNB75 cells after 48 hrs by sulforhodamine B assay; assay type: functional, cell-based; details: SNB-75, 48 h
U-251 = test: Cytotoxicity against human U251 cells after 48 hrs by sulforhodamine B assay; assay type: functional, cell-based; details: U-251, 48 h
[15] = Cytotoxicity against human LOXIMVI cells after 48 hrs by sulforhodamine B assay; assay type: functional, cell-based; details: LOX IMVI
Malme-3M = test: Cytotoxicity against human MALME-3M cells after 48 hrs by sulforhodamine B assay; assay type: functional, cell-based
M14 = test: Cytotoxicity against human M14 cells after 48 hrs by sulforhodamine B assay; assay type: functional, cell-based; details: M14, 48 h
MDA-MB-435 = test: Cytotoxicity against human MDA-MB-435 cells after 48 hrs by sulforhodamine B assay; assay type: functional, cell-based; details: MDA-MB-435, 48 h
SK-MEL-2 = test: Cytotoxicity against human SK-MEL-2 cells after 48 hrs by sulforhodamine B assay; assay type: functional, cell-based; details: SK-MEL-2, 48 h
SK-MEL-28 = test: Cytotoxicity against human SK-MEL-28 cells after 48 hrs by sulforhodamine B assay; assay type: functional, cell-based; details: SK-MEL-28, 48 h
SK-MEL-5 = test: Cytotoxicity against human SK-MEL-5 cells after 48 hrs by sulforhodamine B assay; assay type: functional, cell-based; details: SK-MEL-5, 48 h
[16] = Cytotoxicity against human UACC257 cells after 48 hrs by sulforhodamine B assay; assay type: functional, cell-based; details: UACC-257, 48 h
[17] = Cytotoxicity against human IGROV1 cells after 48 hrs by sulforhodamine B assay; assay type: functional, cell-based; details: IGROV-1, 48 h
[18] = Cytotoxicity against human OVCAR3 cells after 48 hrs by sulforhodamine B assay; assay type: functional, cell-based; details: OVCAR-3, 48 h
[19] = Cytotoxicity against human OVCAR4 cells after 48 hrs by sulforhodamine B assay; assay type: functional, cell-based; details: OVCAR-4, 48 h
[20] = Cytotoxicity against human OVCAR5 cells after 48 hrs by sulforhodamine B assay; assay type: functional, cell-based; details: OVCAR-5, 48 h
[21] = Cytotoxicity against human OVCAR8 cells after 48 hrs by sulforhodamine B assay; assay type: functional, cell-based; details: OVCAR-8, 48 h
[22] = Cytotoxicity against human NCI-ADR-RES cells after 48 hrs by sulforhodamine B assay; assay type: functional, cell-based
[23] = Cytotoxicity against human SKOV3 cells after 48 hrs by sulforhodamine B assay; assay type: functional, cell-based; details: SK-OV-3, 48 h
786-0 = test: Cytotoxicity against human 786-0 cells after 48 hrs by sulforhodamine B assay; assay type: functional, cell-based; details: 786-0, 48 h
A498 = test: Cytotoxicity against human A498 cells after 48 hrs by sulforhodamine B assay; assay type: functional, cell-based; details: A498, 48 h
ACHN = test: Cytotoxicity against human ACHN cells after 48 hrs by sulforhodamine B assay; assay type: functional, cell-based
[24] = Cytotoxicity against human Caki1 cells after 48 hrs by sulforhodamine B assay; assay type: functional, cell-based; details: CAKI-1, 48 h
[25] = Cytotoxicity against human RXF393 cells after 48 hrs by sulforhodamine B assay; assay type: functional, cell-based; details: RXF 393, 48 h
SN12C = test: Cytotoxicity against human SN12C cells after 48 hrs by sulforhodamine B assay; assay type: functional, cell-based
[26] = Cytotoxicity against human TK10 cells after 48 hrs by sulforhodamine B assay; assay type: functional, cell-based; details: TK-10, 48 h
[27] = Cytotoxicity against human UO31 cells after 48 hrs by sulforhodamine B assay; assay type: functional, cell-based; details: UO-31, 48 h
[28] = Cytotoxicity against human PC3 cells after 48 hrs by sulforhodamine B assay; assay type: functional, cell-based; details: PC-3, 48 h
[29] = Cytotoxicity against human DU145 cells after 48 hrs by sulforhodamine B assay; assay type: functional, cell-based; details: DU-145, 48 h, read-out: pIC50 (converted)
MCF7 = test: Cytotoxicity against human MCF7 cells after 48 hrs by sulforhodamine B assay; assay type: functional, cell-based; details: MCF7, 48 h
MDA-MB-231 = test: Cytotoxicity against human MDA-MB-231 cells after 48 hrs by sulforhodamine B assay; assay type: functional, cell-based; details: MDA-MB-231, 48 h
[30] = Cytotoxicity against human Hs 578T cells after 48 hrs by sulforhodamine B assay; assay type: functional, cell-based
[31] = Cytotoxicity against human BT549 cells after 48 hrs by sulforhodamine B assay; assay type: functional, cell-based; details: BT-549, 48 h
T47D = test: Cytotoxicity against human T47D cells after 48 hrs by sulforhodamine B assay; assay type: functional, cell-based
[32] = Selectivity index, ratio of IC50 for human CHRF-288-11 cells to IC50 for human MV522 cells; assay type: functional
Method in brief: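 Ratio of the IC50 in megakaryocytic CHRF 288-11 (non-target) cells to the IC50 in MV522 adenocarcinoma (target) cells.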

MV522 = test: Antitumor activity against human MV522 cells xenografted in Balb/c nu/nu mouse assessed as inhibition of tumor growth at 10 mg/kg, ip administered thrice a week for 3 weeks; assay type: functional, organism-based
Method in brief: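 MV522 tumour xenografts in Balb/c nu/nu mice; drugs given intraperitoneally 3 times a week for 3 consecutive weeks at 10 mg/kg, the dose compared across agents; N = 8 per group.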

CC(=O)ON(CC1=C(C)C=C2C(=O)[C@](C)(O)C3(CC3)C(C)=C21)C(N)=O
IC50 [1]: 1900 nM

NC(=O)NO [HYDROXYUREA]
IC50 [2]: > 650000 nM

CC1=C(CO)C2=C(C)C3(CC3)[C@@](C)(O)C(=O)C2=C1 [IROFULVEN]
IC50 (A549): < 126 nM
IC50 (EKVX): 200 nM
IC50 [3]: 158 nM
IC50 [4]: 316 nM
IC50 (NCI-H226): 200 nM
IC50 (NCI-H23): 79.4 nM
IC50 (NCI-H322M): 251 nM
IC50 (NCI-H460): < 50.1 nM
IC50 (NCI-H522): 158 nM
IC50 [5]: 158 nM
IC50 [6]: 158 nM
IC50 [7]: 200 nM
IC50 [8]: 316 nM
IC50 (HT-29): 251 nM
IC50 (KM12): 631 nM
IC50 [9]: 631 nM
IC50 [10]: 251 nM
IC50 [11]: 316 nM
IC50 [12]: 158 nM
IC50 [13]: 316 nM
IC50 [14]: 200 nM
IC50 (U-251): 316 nM
IC50 [15]: 631 nM
IC50 (Malme-3M): 200 nM
IC50 (M14): 251 nM
IC50 (MDA-MB-435): 1580 nM
IC50 (SK-MEL-2): 200 nM
IC50 (SK-MEL-28): 631 nM
IC50 (SK-MEL-5): 158 nM
IC50 [16]: 251 nM
IC50 [17]: 158 nM
IC50 [18]: 251 nM
IC50 [19]: 251 nM
IC50 [20]: 158 nM
IC50 [21]: 200 nM
IC50 [22]: 251 nM
IC50 [23]: 251 nM
IC50 (786-0): 200 nM
IC50 (A498): 200 nM
IC50 (ACHN): 251 nM
IC50 [24]: 251 nM
IC50 [25]: 50.1 nM
IC50 (SN12C): 398 nM
IC50 [26]: 251 nM
IC50 [27]: 200 nM
IC50 [28]: 251 nM
IC50 [29]: < 100 nM
IC50 (MCF7): 251 nM
IC50 (MDA-MB-231): 316 nM
IC50 [30]: 316 nM
IC50 [31]: 316 nM
IC50 (T47D): 200 nM
IC50 [2]: 70 nM
IC50 [1]: 290 nM
Ratio IC50 [32]: 4.1
TGI (MV522): Active

CC1=C(CN(O)C(N)=O)C2=C(C)C3(CC3)[C@@](C)(O)C(=O)C2=C1 [LP-184]
IC50 (A549): < 10 nM
IC50 (EKVX): 316 nM
IC50 [3]: 25.1 nM
IC50 [4]: 39.8 nM
IC50 (NCI-H226): 200 nM
IC50 (NCI-H23): 15.8 nM
IC50 (NCI-H322M): 100 nM
IC50 (NCI-H460): < 10 nM
IC50 (NCI-H522): 1000 nM
IC50 [5]: 25.1 nM
IC50 [6]: 12.6 nM
IC50 [7]: 158 nM
IC50 [8]: 126 nM
IC50 (HT-29): 126 nM
IC50 (KM12): 398 nM
IC50 [9]: 15800 nM
IC50 [10]: 20 nM
IC50 [11]: 50.1 nM
IC50 [12]: 20 nM
IC50 [13]: 126 nM
IC50 [14]: 31.6 nM
IC50 (U-251): 126 nM
IC50 [15]: 316 nM
IC50 (Malme-3M): 126 nM
IC50 (M14): 200 nM
IC50 (MDA-MB-435): 398 nM
IC50 (SK-MEL-2): 398 nM
IC50 (SK-MEL-28): 126 nM
IC50 (SK-MEL-5): 63.1 nM
IC50 [16]: 251 nM
IC50 [17]: 25.1 nM
IC50 [18]: 50.1 nM
IC50 [19]: 100 nM
IC50 [20]: 25.1 nM
IC50 [21]: 316 nM
IC50 [22]: 158 nM
IC50 [23]: 316 nM
IC50 (786-0): 126 nM
IC50 (A498): 31.6 nM
IC50 (ACHN): 31.6 nM
IC50 [24]: 50.1 nM
IC50 [25]: 15.8 nM
IC50 (SN12C): 316 nM
IC50 [26]: 31.6 nM
IC50 [27]: 25.1 nM
IC50 [28]: 398 nM
IC50 [29]: < 10 nM
IC50 (MCF7): 1260 nM
IC50 (MDA-MB-231): 251 nM
IC50 [30]: 501 nM
IC50 [31]: 158 nM
IC50 (T47D): 63.1 nM
IC50 [2]: 210 nM
IC50 [1]: 8800 nM
Ratio IC50 [32]: 41.9
TGI (MV522): Active
